# From ChEMBL document CHEMBL3352487, “Synthesis, antibacterial activity, and biological evaluation of formyl hydroxyamino derivatives as novel potent peptide deformylase inhibitors against drug-resistant bacteria” (Eur J Med Chem, 2014)
# Columns and labels:
# [1] = system: Staphylococcus aureus; test: Antimicrobial activity against Staphylococcus aureus MRSA08-12 in peritonitis mouse model assessed as mortality of host at 5 mg/kg, iv as single dose relative to control; format: functional
# In short: (§1)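 Outbred KM mice (20–25 g) infected i.p. with a 90–100% lethal dose (5 × 10^7 CFU/mL) in 0.5 mL brain heart infusion broth with 5% mucin. Single i.v. dose of 1.25–20 mg/kg in 20% DMSO, 0.1 mL. Ten mice per dose; daily monitoring for 14 days; ED50 from cumulative mortality by Bliss's method.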
# [2] = target: T1, hERG (KCNH2) (Homo sapiens, UniProt Q12809); test: Inhibition of human ERG at 1 uM
# T1 sequence (Q12809 whole entry): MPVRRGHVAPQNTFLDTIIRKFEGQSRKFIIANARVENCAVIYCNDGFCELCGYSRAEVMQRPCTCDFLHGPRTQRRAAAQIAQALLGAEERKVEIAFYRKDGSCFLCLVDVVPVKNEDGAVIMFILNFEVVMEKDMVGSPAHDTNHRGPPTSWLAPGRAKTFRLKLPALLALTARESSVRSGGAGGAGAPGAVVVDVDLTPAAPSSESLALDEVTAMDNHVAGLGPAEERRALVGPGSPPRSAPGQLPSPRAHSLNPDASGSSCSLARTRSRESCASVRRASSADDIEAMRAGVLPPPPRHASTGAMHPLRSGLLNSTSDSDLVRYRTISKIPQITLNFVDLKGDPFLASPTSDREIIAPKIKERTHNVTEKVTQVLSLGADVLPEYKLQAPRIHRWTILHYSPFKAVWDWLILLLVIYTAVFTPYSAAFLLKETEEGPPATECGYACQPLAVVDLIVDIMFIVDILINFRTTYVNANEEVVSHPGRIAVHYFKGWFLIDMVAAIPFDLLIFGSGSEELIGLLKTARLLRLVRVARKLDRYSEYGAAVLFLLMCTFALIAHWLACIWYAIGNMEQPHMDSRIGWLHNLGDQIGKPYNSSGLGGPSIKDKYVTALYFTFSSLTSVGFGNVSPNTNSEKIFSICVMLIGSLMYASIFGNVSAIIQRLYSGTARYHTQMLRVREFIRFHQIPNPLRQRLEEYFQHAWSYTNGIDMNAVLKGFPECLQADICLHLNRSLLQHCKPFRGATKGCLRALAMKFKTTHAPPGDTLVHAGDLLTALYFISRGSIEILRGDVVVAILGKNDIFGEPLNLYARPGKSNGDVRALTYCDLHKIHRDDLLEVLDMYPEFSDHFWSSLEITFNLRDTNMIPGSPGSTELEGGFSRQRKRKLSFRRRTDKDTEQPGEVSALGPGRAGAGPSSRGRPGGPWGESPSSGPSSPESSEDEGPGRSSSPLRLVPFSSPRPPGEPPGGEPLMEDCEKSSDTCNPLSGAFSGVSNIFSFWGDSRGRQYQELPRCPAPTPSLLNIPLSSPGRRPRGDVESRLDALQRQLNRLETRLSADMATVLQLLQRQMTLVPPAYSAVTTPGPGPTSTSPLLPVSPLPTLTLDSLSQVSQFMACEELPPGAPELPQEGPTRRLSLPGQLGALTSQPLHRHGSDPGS
# [3] = system: Mus musculus; test: Acute toxicity in KM mouse assessed as abnormal behaviour at 100 mg/kg, iv measured for 14 days; format: organism-based; design: dose 100 mg/kg, route intravenous; details: in vivo, 336 h
# In short: (§2)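 Outbred KM mice (SPF, 20–25 g; nine male, ten female) given a single tail-vein injection of 100 or 250 mg/kg in PBS pH 6.5 with 20% DMSO over about 60 s. Behaviour, weight, coat colour, anal temperature, food and water intake, and urine and stool weight followed for 14 days. On day 14, gross necropsy of skin, lungs, heart, liver, kidneys and spleen.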
# [4] = system: Mus musculus; test: Acute toxicity in KM mouse assessed as lung abnormality at 250 mg/kg, iv measured for 14 days by necropsy; format: organism-based; design: dose 250 mg/kg, route intravenous; details: in vivo, 336 h; in short: as §2
# [5] = system: Mus musculus; test: Acute toxicity in KM mouse assessed as heart abnormality at 250 mg/kg, iv measured for 14 days by necropsy; format: organism-based; design: dose 250 mg/kg, route intravenous; details: in vivo, 336 h; in short: as §2
# [6] = system: Mus musculus; test: Acute toxicity in KM mouse assessed as kidney abnormality at 250 mg/kg, iv measured for 14 days by necropsy; format: organism-based; design: dose 250 mg/kg, route intravenous; details: in vivo, 336 h; in short: as §2
# [7] = system: Staphylococcus aureus; test: Antimicrobial activity against Staphylococcus aureus after 24 hrs by broth microdilution method; format: functional
# In short: (§3)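 Broth microdilution following NCCLS M7-A4; ATCC strains and clinical isolates from a provincial hospital.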
# [8] = system: Staphylococcus aureus; test: Antimicrobial activity against methicillin-susceptible Staphylococcus aureus after 24 hrs by broth microdilution method; format: functional; in short: as §3
# [9] = system: Staphylococcus epidermidis; test: Antimicrobial activity against Staphylococcus epidermidis after 24 hrs by broth microdilution method; format: functional; in short: as §3
# [10] = system: Staphylococcus aureus; test: Antimicrobial activity against Staphylococcus aureus WCUH29 after 24 hrs by broth microdilution method; format: functional; details: WCUH29, 24 h; in short: as §3
# [11] = system: Haemophilus influenzae; test: Antimicrobial activity against Haemophilus influenzae H128 after 24 hrs by broth microdilution method; format: functional; details: H128, 24 h; in short: as §3
# [12] = system: Haemophilus influenzae; test: Antimicrobial activity against AcrA-deficient Haemophilus influenzae H128 after 24 hrs by broth microdilution method; format: functional; details: H128, 24 h; in short: as §3
# [13] = system: Moraxella catarrhalis; test: Antimicrobial activity against Moraxella catarrhalis 1502 after 24 hrs by broth microdilution method; format: functional; details: Moraxella catarrhalis, 1502, 24 h; in short: as §3
# [14] = system: Streptococcus pneumoniae; test: Antimicrobial activity against Streptococcus pneumoniae 1629 after 24 hrs by broth microdilution method; format: functional; details: Streptococcus pneumoniae, 1629, 24 h; in short: as §3
# [15] = system: Streptococcus pneumoniae; test: Antimicrobial activity against Streptococcus pneumoniae N1387 after 24 hrs by broth microdilution method; format: functional; details: N1387, 24 h; in short: as §3
# [16] = system: Streptococcus pneumoniae; test: Antimicrobial activity against Streptococcus pneumoniae ERY2 after 24 hrs by broth microdilution method; format: functional; details: ERY2, 24 h; in short: as §3
# [17] = system: Escherichia coli; test: Antimicrobial activity against Escherichia coli isolate 3 after 24 hrs by broth microdilution method; format: functional; details: isolate 3, 24 h; in short: as §3
# [18] = system: Staphylococcus aureus; test: Antimicrobial activity against Staphylococcus aureus isolate A53 after 24 hrs by broth microdilution method; format: functional; details: isolate A53, 24 h
# In short: (§4)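 Broth microdilution following NCCLS M7-A4, using ATCC strains and clinical isolates from a provincial hospital.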
# [19] = system: Staphylococcus aureus; test: Antimicrobial activity against Staphylococcus aureus isolate CARTER 37 after 24 hrs by broth microdilution method; format: functional; details: isolate CARTER 37, 24 h; in short: as §4
# [20] = system: Staphylococcus aureus; test: Antimicrobial activity against Staphylococcus aureus isolate CL 939 after 24 hrs by broth microdilution method; format: functional; details: isolate CL 939, 24 h; in short: as §4
# [21] = system: Staphylococcus aureus; test: Antimicrobial activity against Staphylococcus aureus isolate Ealing 32 after 24 hrs by broth microdilution method; format: functional; details: isolate Ealing 32, 24 h; in short: as §3
# [22] = system: Staphylococcus aureus; test: Antimicrobial activity against Staphylococcus aureus isolate RN4220 pmz1 after 24 hrs by broth microdilution method; format: functional; details: isolate RN4220 pmz1, 24 h; in short: as §4
# [23] = system: Staphylococcus aureus; test: Antimicrobial activity against Staphylococcus aureus isolate Smith ATCC 13709 after 24 hrs by broth microdilution method; format: functional; details: isolate Smith ATCC 13709, 24 h; in short: as §4
# [24] = system: Staphylococcus aureus; test: Antimicrobial activity against Staphylococcus aureus isolate SWEETING after 24 hrs by broth microdilution method; format: functional; in short: as §4
# [25] = system: Staphylococcus aureus; test: Antimicrobial activity against Staphylococcus aureus isolate MN 1255 after 24 hrs by broth microdilution method; format: functional; details: isolate MN 1255, 24 h; in short: as §3
# [26] = system: Staphylococcus aureus; test: Antimicrobial activity against Staphylococcus aureus isolate RN1024 after 24 hrs by broth microdilution method; format: functional; details: isolate RN1024, 24 h; in short: as §4
# [27] = system: Staphylococcus aureus; test: Antimicrobial activity against Staphylococcus aureus isolate 306 after 24 hrs by broth microdilution method; format: functional; details: isolate 306, 24 h; in short: as §3
# [28] = system: Staphylococcus aureus; test: Antimicrobial activity against Staphylococcus aureus isolate 68/8684 after 24 hrs by broth microdilution method; format: functional; details: isolate 68/8684, 24 h; in short: as §3
# [29] = system: Staphylococcus aureus; test: Antimicrobial activity against Staphylococcus aureus isolate 929003 after 24 hrs by broth microdilution method; format: functional; details: isolate 929003, 24 h; in short: as §3
# [30] = system: Staphylococcus aureus; test: Antimicrobial activity against Staphylococcus aureus isolate 934324 after 24 hrs by broth microdilution method; format: functional; details: isolate 934324, 24 h; in short: as §3
# [31] = system: Staphylococcus aureus; test: Antimicrobial activity against Staphylococcus aureus isolate 934334 after 24 hrs by broth microdilution method; format: functional; details: isolate 934334, 24 h; in short: as §3
# [32] = system: Staphylococcus aureus; test: Antimicrobial activity against Staphylococcus aureus isolate 934387 after 24 hrs by broth microdilution method; format: functional; details: isolate 934387, 24 h; in short: as §4
# [33] = Half life in Sprague-Dawley rat at 5 mg/kg, iv; format: ADME, organism-based; design: dose 5 mg/kg, route intravenous; details: in vivo
# [34] = Mean residence time (0 to t) in Sprague-Dawley rat at 5 mg/kg, iv; format: ADME, organism-based; design: dose 5 mg/kg, route intravenous; details: in vivo
# [35] = Clearance in Sprague-Dawley rat at 5 mg/kg, iv; format: ADME, organism-based; design: dose 5 mg/kg, route intravenous; details: in vivo
# [36] = Volume of distribution at steady state in Sprague-Dawley rat at 5 mg/kg, iv; format: ADME, organism-based; design: dose 5 mg/kg, route intravenous; details: in vivo, read-out: Vdss
# [37] = Tmax in Sprague-Dawley rat at 25 mg/kg, po; format: ADME, organism-based; design: dose 25 mg/kg, route oral; details: in vivo
# [38] = Half life in Sprague-Dawley rat at 25 mg/kg, po; format: ADME, organism-based; design: dose 25 mg/kg, route oral; details: in vivo
# [39] = AUC (0 to infinity) in Sprague-Dawley rat at 25 mg/kg, po; format: ADME, organism-based; design: dose 25 mg/kg, route oral, time infinity; details: plasma
# [40] = Mean residence time (0 to t) in Sprague-Dawley rat at 25 mg/kg, po; format: ADME, organism-based; design: dose 25 mg/kg, route oral; details: in vivo
# [41] = Oral bioavailability in Sprague-Dawley rat at 25 mg/kg; format: ADME, organism-based; details: in vivo
# [42] = target: T1, hERG (KCNH2); test: Inhibition of human ERG at 10 uM
# [43] = Solubility of the compound in artificial gastric juice measured every 2 hrs for 12 hrs by HPLC analysis; format: ADME; details: simulated gi fluid
# [44] = Solubility of the compound in artificial intestinal juice measured every 2 hrs for 12 hrs by HPLC analysis; format: physicochemical; details: simulated gi fluid
# [45] = Stability of the compound in artificial intestinal juice measured every 2 hrs for 12 hrs by HPLC analysis; format: physicochemical; details: simulated gi fluid
# [46] = system: Staphylococcus aureus; test: Antimicrobial activity against Staphylococcus aureus MRSA08-12 in peritonitis mouse model assessed as mortality of host at 20 mg/kg, iv as single dose relative to control; format: functional; in short: as §1
smiles,measurement,setting,value
CCCC[C@H](CN(O)C=O)C(=O)N1CC=C[C@H]1C(=O)Nc1ccc(F)c[n+]1[O-],mortality at 5 mg/kg,[1],60%
same,inhibition at 1 µM,[2],4.55%
same,Activity,[3],Non-toxic
same,Activity,[4],Non-toxic
same,Activity,[5],Non-toxic
same,Activity,[6],Non-toxic
same,MIC,[7],0.5 µg/mL
same,MIC,[8],1 µg/mL
same,MIC,[9],1 µg/mL
same,MIC,[10],0.125 µg/mL
same,MIC,[11],2 µg/mL
same,MIC,[12],≤ 0.06 µg/mL
same,MIC,[13],≤ 0.06 µg/mL
same,MIC,[14],1 µg/mL
same,MIC,[15],0.5 µg/mL
same,MIC,[16],1 µg/mL
same,MIC,[17],64 µg/mL
same,MIC,[18],0.5 µg/mL
same,MIC,[19],0.5 µg/mL
same,MIC,[20],0.125 µg/mL
same,MIC,[21],0.25 µg/mL
same,MIC,[22],0.5 µg/mL
same,MIC,[23],0.25 µg/mL
same,MIC,[24],0.125 µg/mL
same,MIC,[25],0.25 µg/mL
same,MIC,[26],0.5 µg/mL
same,MIC,[27],2 µg/mL
same,MIC,[28],> 16 µg/mL
same,MIC,[29],2 µg/mL
same,MIC,[30],1 µg/mL
same,MIC,[31],1 µg/mL
same,MIC,[32],0.5 µg/mL
same,half-life,[33],1.17 h
same,MRT last,[34],0.564 h
same,clearance,[35],46.8 mL/min/kg
same,Vd,[36],1.72 L/kg
same,Tmax,[37],0.688 h
same,half-life,[38],1.82 h
same,AUC(0-inf),[39],3390 ng·h/mL
same,MRT last,[40],2.34 h
same,bioavailability,[41],34.6%
same,inhibition at 10 µM,[42],6.71%
same,solubility,[43],soluble
same,solubility,[44],soluble
same,Stability,[45],Stable
same,mortality at 20 mg/kg,[46],10%
